Data on one compound can be found in paper PMC11544174 (Acta Pharmaceutica Sinica. B, 2024).

The nature of one data set: cytotoxicity. It is filed as cell-based. To be noted: human, HEp-2 cells. The procedure, abridged:
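HEp-2 cells were grown in DMEM with 10% FBS. Test compounds were held as 50 mmol/L DMSO stocks at −20 °C and diluted into culture medium to final concentrations. Ribavirin served as positive control.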

Data set [1] concerns respiratory syncytial virus (RSV). The data set can be described thus: cytopathic effect. It is filed as cell-based, strain A2. As to conditions: human respiratory syncytial virus, HEp-2, read-out: IC50 ± SD (50% inhibition concentration), anti-RSV activity. The procedure, abridged:
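Host cells were HEp-2 in DMEM with 10% FBS. RSV A2 stock was propagated in HEp-2 and titred by plaque assay. Test compounds were held as 50 mmol/L DMSO stocks at −20 °C and diluted into medium to final concentrations. Ribavirin served as positive control.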
On the technique in general: Cytopathic effects are the visible damage that an infection or toxin causes in cultured cells.

Take `NC(=O)c1ncn([C@@H]2O[C@H](CO)[C@@H](O)[C@H]2O)n1` [Ribavirin]: the half-maximal cytotoxic concentration (CC50) in the data set “cytotoxicity” is > 50 µM. The IC50 in data set [1] turned out to be 15 ± 1 µM.

As a reminder, the CC50 is the concentration at which the toxic effect on the cells reaches its halfway point. A higher CC50 goes with better tolerance by the cells.
